Assay outcomes deposited in PubChem by Sanford-Burnham Center for Chemical Genomics.
The list is not random: actives were taken first. Their share in the collection is about 1.5%.
FLuc inh counter – Photinus pyralis luciferase inhibition counter-screen | P08659 | ATPLite firefly luciferase biochemical luminescence, 10 min | inhibition, % at 10 µM | 1.5% of 200,000 active | AID 1006;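 active means inhibition above about 50% when tested at 10 µM, limit read from the data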
Target sequence (P08659 whole entry, looked up): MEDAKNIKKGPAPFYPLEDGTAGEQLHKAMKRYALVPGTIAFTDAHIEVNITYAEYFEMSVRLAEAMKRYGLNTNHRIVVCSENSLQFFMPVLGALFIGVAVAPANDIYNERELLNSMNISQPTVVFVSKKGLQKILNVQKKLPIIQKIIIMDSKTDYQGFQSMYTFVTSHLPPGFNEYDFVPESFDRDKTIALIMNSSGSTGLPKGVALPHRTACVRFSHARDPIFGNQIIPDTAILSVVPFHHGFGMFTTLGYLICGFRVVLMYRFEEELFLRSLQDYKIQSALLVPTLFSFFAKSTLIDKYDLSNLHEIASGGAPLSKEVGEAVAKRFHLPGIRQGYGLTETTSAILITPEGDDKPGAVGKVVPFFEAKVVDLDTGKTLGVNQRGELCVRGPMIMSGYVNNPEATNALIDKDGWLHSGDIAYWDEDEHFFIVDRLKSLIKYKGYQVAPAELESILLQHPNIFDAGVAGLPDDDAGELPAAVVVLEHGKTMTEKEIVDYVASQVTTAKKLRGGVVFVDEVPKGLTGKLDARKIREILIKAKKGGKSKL
TRAIL sens C8 – caspase-8 TRAIL sensitization. NB7+C8 cells + TRAIL, ATPlite viability luminescence. inhibition (viability loss, TRAIL sensitization), % at 10 µM. 1% of 360,000 active;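 active means compounds causing at least 50% loss of cell viability in the single-dose screen, relative to plate controls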
FLuc act counter – affects firefly luciferase, flagging false hits in luciferase stimulation screens. 200,000 tested, under 10 active. ATPlite luciferase biochemical, luminescence, 10 min; 0 = ATP-free wells, 1 = DMSO control. activation factor at 10 µM;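 active means luciferase activation factor, scaled between plate controls, of at least 2 with compound at 10 µM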
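System: cell-free luciferase reagent; medium: PBS as buffer for the ATP substrate; doses: test compounds dosed from 2 mM stocks in 100% DMSO; incubation: 10 min, room temperature; measured by: luminescence from luciferase reaction; read-out: luciferase activation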
PPC-1+TRAIL kill – PPC-1 cancer cell killing with TRAIL present; PPC-1 cells + TRAIL, ATPLite viability luminescence; cell killing (% activity), % at 4 µM or 5 µM; 0.41% of 220,000 active; AID 1443;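 active means cell killing above 50% in the first pass at 4 µM, then a duplicate retest at 5 µM averaging 50% or more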;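 further: plate controls were cells with TRAIL plus DMSO for no effect and medium-only wells lacking cells for full effect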
* = called active by the depositor.

CCN(CC)C(=O)COc1ccc(/C(C)=N/NC(=O)c2ccccc2O)cc1 was read as FLuc inh counter 63*, TRAIL sens C8 35, FLuc act counter 0.4 and PPC-1+TRAIL kill 36.
CC1CCN(C(=O)Cn2nnc(-c3ccc(C(C)C)cc3)n2)CC1 was read as TRAIL sens C8 15.
For COc1ccccc1N1C(N)=NC(N)=NC1(C)C the results were FLuc inh counter -6, TRAIL sens C8 -1, FLuc act counter 1.1 and PPC-1+TRAIL kill 19.
Screening Cc1onc(-c2c(Cl)cccc2Cl)c1C(=O)ONC(=O)c1ccccc1 returned TRAIL sens C8 52* and PPC-1+TRAIL kill 3.
Cc1ccc(-c2nn3c(C)nnc3s2)cc1NC(=O)c1ccc(-c2ccc(Cl)cc2Cl)o1 was read as FLuc inh counter 4, TRAIL sens C8 60*, FLuc act counter 1 and PPC-1+TRAIL kill -15.
Screening COC(=O)c1cn[nH]c1NC(=S)Nc1ccc(C)cc1Cl returned FLuc inh counter 54*, TRAIL sens C8 7, FLuc act counter 0.5 and PPC-1+TRAIL kill 18.
Screening Cc1ccc(C(=O)NCCc2ccncc2)cc1 returned FLuc inh counter 29, TRAIL sens C8 10, FLuc act counter 0.7 and PPC-1+TRAIL kill 23.
CC1(C)N=C(N)N=C(N)N1c1ccc(OCC(=O)Nc2ccccc2)c(Cl)c1 was read as TRAIL sens C8 81*.
Screening COc1ccc(-c2nc(C)c(C(C)=O)n2O)cc1 returned FLuc inh counter 17, TRAIL sens C8 13, FLuc act counter 0.8 and PPC-1+TRAIL kill 36.
COC(=O)c1ccc(CNC(=O)c2ccc(OC)c(S(=O)(=O)NC3CCCC3)c2)cc1 was read as TRAIL sens C8 12.
CCN(C(=O)COC(=O)c1ccc[nH]c1=O)c1cccc2ccccc12 was read as TRAIL sens C8 -26.
For COc1ccc(C(=O)NCCCNC(=O)c2cnccn2)cc1 the results were TRAIL sens C8 2.
For CCN1CCN(CCCNC(=O)c2ccc3c(c2)NC(=O)/C(=C\c2cccc(C)c2)S3)CC1 the results were TRAIL sens C8 70*.
`COc1ccccc1N1CCN(c2ccc(-c3ccccc3)nn2)CC1` gave FLuc inh counter 90*, TRAIL sens C8 87*, FLuc act counter 0.1 and PPC-1+TRAIL kill 37.
CC(C)Oc1cccc(-c2cc(C(=O)N3CCN(c4ncccn4)CC3)c3ccccc3n2)c1 was read as FLuc inh counter 39, TRAIL sens C8 48, FLuc act counter 0.6 and PPC-1+TRAIL kill 27.
Screening COc1ccc(/C(N)=N/OC(=O)c2ccc3c(c2)OCO3)cc1OC returned FLuc inh counter 62*, TRAIL sens C8 82*, FLuc act counter 0.4 and PPC-1+TRAIL kill 49.
For Cc1cc(C(=O)N2CCC2(C)C(=O)Nc2cc(C(C)(C)C)nn2C)nn1C (stereo unspecified) the results were TRAIL sens C8 2.
For Cn1c(SCc2nc3ccccc3c(=O)[nH]2)nc2ccccc21 the results were FLuc inh counter 5, TRAIL sens C8 -1, FLuc act counter 0.9 and PPC-1+TRAIL kill 10.
Screening COc1ccc(-c2nc3ccccc3n2OCC(=O)O)cc1 returned FLuc inh counter 72*, TRAIL sens C8 40, FLuc act counter 0.3 and PPC-1+TRAIL kill 47.
For COc1ccc(C(=O)NC2CCSc3ccccc32)cc1F (stereo unspecified) the results were TRAIL sens C8 41.
O=C(Nc1ccccc1C(=O)N/N=C/c1ccco1)c1ccc(F)cc1 was read as FLuc inh counter 80*, TRAIL sens C8 18, FLuc act counter 0.2 and PPC-1+TRAIL kill 21.
CC(/C=N/NC(=O)c1cccs1)=C\c1ccccc1 was read as FLuc inh counter 76*, TRAIL sens C8 58*, FLuc act counter 0.2 and PPC-1+TRAIL kill 21.
`CCc1ccc(NC(=O)c2ccc3nc(N)sc3c2)cc1` gave FLuc inh counter 28, TRAIL sens C8 10, FLuc act counter 0.7 and PPC-1+TRAIL kill 9.
`Cc1c(F)cccc1NC(=O)c1ccc2c(c1)CCN2S(C)(=O)=O` gave TRAIL sens C8 7.
Screening C/C(=N\Nc1nc(C)cc(C)n1)c1ccc(N2CCOCC2)cc1 returned FLuc inh counter 1, TRAIL sens C8 2, FLuc act counter 1 and PPC-1+TRAIL kill 15.
Screening Clc1ccc2nc(-c3ccc(Br)s3)cn2c1 returned FLuc inh counter 78*, TRAIL sens C8 59*, FLuc act counter 0.2 and PPC-1+TRAIL kill 40.
`COc1ccc2c(c1)CCC/C2=N/OC(=O)c1ccccc1OC` gave FLuc inh counter 15, TRAIL sens C8 7, FLuc act counter 0.9 and PPC-1+TRAIL kill 3.
COc1ccccc1C(=O)NC(CCSC)C(=O)OCC(=O)N1CCN(S(=O)(=O)c2ccc(C)cc2)CC1 (stereo unspecified) was read as TRAIL sens C8 16.
Screening O=C(NCCc1cccc(Cl)c1)c1ccc2c(c1)OCO2 returned TRAIL sens C8 57*.
`COC(=O)CCC(=O)c1oc2ccc(OC)cc2c1N` gave FLuc inh counter 56*, TRAIL sens C8 17, FLuc act counter 0.4 and PPC-1+TRAIL kill 17.
CN(C)/C=C/C(=O)c1ccc(-n2cccc2)cc1 was read as FLuc inh counter 85*, TRAIL sens C8 32, FLuc act counter 0.2 and PPC-1+TRAIL kill 27.
Screening CC(=O)NC12CC3CC(C1)CC(C(=O)OCC(=O)c1ccc4c(c1)OCCO4)(C3)C2 returned FLuc inh counter 58*, TRAIL sens C8 5, FLuc act counter 0.4 and PPC-1+TRAIL kill 31.
For COc1ccccc1CN(C)C(=O)C(NC(=O)Cc1cccc2ccccc12)C(C)C (stereo unspecified) the results were TRAIL sens C8 1.
`O=C1NC(c2ccccc2)=N/C1=C/c1ccco1` gave FLuc inh counter 73*, TRAIL sens C8 24, FLuc act counter 0.3 and PPC-1+TRAIL kill 30.
Screening Nc1c(-c2ccc(Cl)cc2)cnn1-c1ccccc1 returned TRAIL sens C8 41.
Screening O=C(/C=C/c1ccccc1)c1ccc2c(c1)OCCCCO2 returned FLuc inh counter 88*, TRAIL sens C8 15, FLuc act counter 0.1 and PPC-1+TRAIL kill 7.
For CCN=c1scc(-c2ccccc2)n1/N=C/c1ccccn1 the results were FLuc inh counter 74*, TRAIL sens C8 89*, FLuc act counter 0.3 and PPC-1+TRAIL kill 50.
Screening O=C(Nc1ccc(Cl)cc1Cl)c1n[nH]c(Cn2cncn2)n1 returned FLuc inh counter 64*, TRAIL sens C8 14, FLuc act counter 0.4 and PPC-1+TRAIL kill 27.
Screening Cc1oc(-c2ccc3c(c2)OCCO3)cc1C(=O)O returned FLuc inh counter 62*, TRAIL sens C8 6, FLuc act counter 0.4 and PPC-1+TRAIL kill 6.
CC(/C=N/NC(=O)c1n[nH]c2c1CCC2)=C\c1ccccc1 was read as FLuc inh counter 53*, TRAIL sens C8 47*, FLuc act counter 0.5 and PPC-1+TRAIL kill 20.
CC1(c2nnnn2-c2ccc3c(c2)OCCO3)CCC(=O)N1CCOc1ccccc1 (stereo unspecified) was read as TRAIL sens C8 -8.
O=[N+]([O-])c1ccc(O)c(/C=N/NC2=NS(=O)(=O)c3ccccc32)c1 was read as FLuc inh counter 69*, TRAIL sens C8 3, FLuc act counter 0.3 and PPC-1+TRAIL kill 22.
Screening N#CC1=CC2CN(Cc3ccccc3)C1C1C(=O)N(c3ccccc3)C(=O)C21 (stereo unspecified) returned TRAIL sens C8 19.
O=C(CSc1ncnc2nc[nH]c12)c1ccc(Cl)cc1 was read as TRAIL sens C8 74*.
